# Measurements collected from several papers.
# Each line is one published result; the experiments were not run side by side.
# Target: Mitogen-activated protein kinase 3 (MAPK3, Homo sapiens, UniProt P27361)
Structure (SMILES),assay,setting,endpoint,result
N#CC1(c2ccccn2)CCN(Cc2cc(C(=O)O)c(=O)n3ccccc23)CC1,"cell-free assay, competition with immobilised ligand",1 µM,remaining binding,100%
Nc1ncc(-c2nc(N3CCOCC3)nc(N3CCOCC3)n2)c(C(F)F)n1,"binding, competition with immobilised ligand",10 µM,remaining binding,89%
COc1cc(Nc2ncc(F)c(Nc3ccc4c(n3)NC(=O)C(C)(C)O4)n2)cc(OC)c1OC,"binding, competition with immobilised ligand",10 µM,inhibition,0%
COc1ncccc1-c1cnn2ccc(N3CCN(C(=O)OC(C)C)CC3)nc12,"binding, competition with immobilised ligand",1 µM,remaining binding,100%
Cc1nn(C)cc1-c1nc2c(N3CCN(Cc4ccc(Cl)cc4)CC3)c(Cl)cnc2[nH]1,"binding, competition with immobilised ligand",1 µM,remaining binding,100%
C[C@@H](O)[C@H](N)C(=O)N1CCC[C@H]1C(=O)N1CCC[C@H]1C(=O)N[C@H](C(N)=O)[C@@H](C)O,"enzyme activity, inhibitor",30 µM,inhibition,3%
CC(C)(C)c1cc(C=C(C#N)C#N)cc(Br)c1O,"enzyme activity, inhibitor",0.5 µM,remaining activity,105%
Cn1cncc1[C@@](O)(COc1ccc(C#N)cc1-c1ccc(OC(F)(F)F)cc1)c1ccc(C#N)cc1,"cell-free assay, competition with immobilised ligand",1 µM,remaining binding,83%
CN[C@@]1(c2ccccc2Cl)CCCCC1=O,"enzyme activity, inhibitor",30 µM,inhibition,-4%
Cn1cc(-c2cc(F)cc(N3CCn4c(cc5c4CCCC5)C3=O)c2CO)cc(Nc2ccc(N3CCN(C4COC4)CC3)cn2)c1=O,"enzyme activity, inhibitor",0.1 µM,inhibition,14%
O=c1[nH]c2ccccc2n1C1CCN(Cc2ccc(-c3[nH]c4cc5ncnc5cc4nc3-c3ccccc3)cc2)CC1,cell-free assay,0.5 µM,remaining signal,118%
